pIC50: −log10 of the molar value. Values after ≈ are worked out from the molar mass of the structure shown.
Tests used:
[1] = tested on: Human immunodeficiency virus 2; assay: Antiviral activity against HIV-2 ROD infected in human MT4 cells; settings: Human immunodeficiency virus 2, ISOLATE ROD
[2] = Selectivity index, ratio of CC50 for human MT4 cells to IC50 for antiviral activity against HIV-1 IIIB infected in MT4 cells; assay type: toxicity, cell-based; settings: read-out: Ratio CC50/IC50
Method in brief: (§1)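 MT4 cells infected with HIV-1 IIIB or HIV-2 ROD and tested in parallel with stavudine (d4T) as positive control. Antiviral IC50 and cytotoxic CC50 were both determined in MT4 cells. Selectivity index is CC50/IC50.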

[3] = tested on: Human immunodeficiency virus 1; assay: Antiviral activity against wild type HIV-1 3B infected in human MT4 cells; assay type: functional, organism-based; settings: Human immunodeficiency virus 1, 3B
Method in brief: (§2)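 MT4 cells infected with HIV-1 (III_B) or HIV-2 (ROD), run in parallel with stavudine as positive control; antiviral IC50 and cytotoxic CC50 determined, selectivity index derived.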

[4] = tested on: Human immunodeficiency virus 1; assay: Antiviral activity against HIV-1 […] infected in thymidine kinase deficient human C8166 cells; assay type: functional, organism-based, 3B; settings: for pIC50: Human immunodeficiency virus 1, 3B, C8166, read-out: IC50
[5] = Selectivity index, ratio of CC50 for human MT4 cells to IC50 for antiviral activity against HIV-2 ROD infected in human MT4 cells; assay type: toxicity, cell-based; settings: read-out: Ratio CC50/IC50
Method in brief: as §1

[6] = Cytotoxicity against human MT4 cells; assay type: cell-based
Method in brief: as §2

[7] = physchem; settings: phosphate buffered saline, pH 7.4
[8] = tested on: Human immunodeficiency virus 1; assay: Antiviral activity against wild type HIV-1 3B infected in wild type human C8166 cells; assay type: functional, organism-based; settings: Human immunodeficiency virus 1, 3B
[9] = tested on: Human immunodeficiency virus 1; assay: Potency index, ratio of stavudine IC50 to test compound IC50 for antiviral activity against wild type HIV-1 3B infected in wild type human C8166 cells; assay type: functional
[10] = Prodrug activation in acetone-d6 and Trizma buffer assessed as carboxypeptidase Y (unknown origin)-mediated (S)-2-((((2S,5R)-5-(5-methyl-2,4-dioxo-3,4-dihydropyrimidin-1(2H)-yl)-2,5-dihydrofuran-2-yl)methoxy)oxidophosphorylamino)propanoate metabolite formation at 5 mg incubated for 7 mins to 2 hrs by 31P NMR analysis; assay type: ADME, Homo sapiens
Method in brief: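 Compound dissolved in acetone-d6 with Trizma buffer (pH 7.6), treated with carboxypeptidase Y; ³¹P NMR spectra recorded over time, blank spectrum at 25 °C, conversion of parent diastereoisomer peaks to the intermediate monitored by chemical shift changes.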

[11] = Prodrug activation in acetone-d6 and Trizma buffer assessed as carboxypeptidase Y (unknown origin)-mediated 3-(pentafluoro-lambda6-sulfanyl)phenol metabolite formation at 5 mg incubated for 1.25 hrs by 19F NMR analysis; assay type: ADME, Homo sapiens
[12] = tested on: Human immunodeficiency virus 1; assay: Potency index, ratio of stavudine IC50 to test compound IC50 for antiviral activity against HIV-1 3B infected in human MT4 cells; assay type: functional
Method in brief: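 MT4 cells infected with HIV-1 (IIIB) or HIV-2 (ROD). Test compounds were assayed alongside stavudine as the positive control, and antiviral IC50 was determined for each. Cytotoxicity (CC50) and selectivity index were determined in the same screen.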

[13] = tested on: Human immunodeficiency virus 2; assay: Potency index, ratio of stavudine IC50 to test compound IC50 for antiviral activity against HIV-2 ROD infected in human MT4 cells

SMILES	pIC50 [1]	selectivity ratio [2]	pIC50 [3]	IC50 [4]	selectivity ratio [5]	CC50 [6] [nM]	solubility kinetic at 2 h [7] [µM]	pIC50 [8]	Ratio IC50 [9]	pIC50 [4]	Drug metabolism [10]	Drug metabolism [11]	Ratio IC50 [12]	Ratio IC50 [13]
Cc1cn([C@H]2C=C[C@@H](CO)O2)c(=O)[nH]c1=O [STAVUDINE]	6.35	782	6.40	Not Active	695	313000	> 100	5.39						
COC(=O)C1=C(C)NC(C)=C(C(=O)OCCN(C)Cc2ccccc2)C1c1cccc([N+](=O)[O-])c1 (stereo unspecified) [NICARDIPINE]							10 to 30 (≈ 4.8 to 14.4 µg/mL)							
COC(=O)[C@H](C)NP(=O)(OC[C@@H]1C=C[C@H](n2cc(C)c(=O)[nH]c2=O)O1)Oc1cccc(C(F)(F)F)c1 (stereo partly specified)	7.31	1610	7.39	Not Active	1350	66100	> 100	7.41						
COC(=O)[C@H](C)NP(=O)(OC[C@@H]1C=C[C@H](n2cc(C)c(=O)[nH]c2=O)O1)Oc1ccc(C(F)(F)F)cc1 (stereo partly specified)	7.33	1160	7.43		912	42900	> 100	7.66	180	7.12				
COC(=O)[C@H](C)NP(=O)(OC[C@@H]1C=C[C@H](n2cc(C)c(=O)[nH]c2=O)O1)Oc1cccc(S(F)(F)(F)(F)F)c1 (stereo partly specified)	7.44	1750	7.52		1460	52600	> 100	7.27	75	6.47	Metabolite_Detected	Metabolite_Detected	>10	>10
COC(=O)[C@H](C)NP(=O)(OC[C@@H]1C=C[C@H](n2cc(C)c(=O)[nH]c2=O)O1)Oc1ccccc1 (stereo partly specified)	6.57	1200	6.68		930	251000		6.52		6.49				
